Tests used:
Sus scrofa [1] = species: Sus scrofa; experiment: Antagonism of calcium-induced contraction of a depolarized coronary in pig; assay type: functional; set-up: unit not given beside the values
How it was run: (§1)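 Helical pig coronary strips (2–2.5 cm long, 3–4 mm wide) at 0.5 g resting tension in modified Krebs-Henseleit (1.25 mmol/L CaCl2), depolarized, contracted with calcium. Antagonist added 30 min beforehand. Result as pA2 (Arunlakshana–Schild) or pD2' (Ariens–Van Rossum, for noncompetitive antagonism).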

Rattus norvegicus [2] = species: Rattus norvegicus; experiment: Alpha-adrenolytic activity on the descending thoracic branch of the rat aorta; assay type: functional
How it was run: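 Isolated aorta preparation set at 2 g resting tension and stabilized about 2 h. Antagonist was added to the bath 30 min before the assay. Competitive antagonism was expressed as pA2 (Arunlakshana–Schild method). Noncompetitive antagonism was expressed as pD2' (Ariens–Van Rossum calculation).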

Canis familiaris [3] = experiment: In vivo percent coronary flow in Mongrel dogs after administration at 3 mg/Kg (iv); assay type: functional, Canis lupus familiaris
How it was run: (§2)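 Overnight-fasted mongrel dogs of either sex (15–25 kg), pentobarbital 25 mg/kg iv (maintenance 1 mg/kg iv) plus levopromazine 0.5 mg/kg im. Femoral-vein injections at 0.3–1 and 3 mg/kg; coronary flow increase given as percent of the period before the 3 mg/kg injection.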

Rattus norvegicus [4] = species: Rattus norvegicus; experiment: Alpha-adrenolytic activity (pA2) on the descending thoracic branch of the rat aorta; assay type: functional
How it was run: (§3)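 Rat aortic strips held at 2 g resting tension, left about 2 h to stabilize; antagonist put in the bath 30 min before agonist challenge. pA2 by Arunlakshana–Schild analysis as developed by Miesch et al.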

Canis familiaris [5] = experiment: In vivo percent coronary flow in Mongrel dogs after administering 3 mg/Kg (iv) of the compound; Insoluble; assay type: functional, organism-based; conditions: Canis lupus familiaris; how it was run: as §2
Sus scrofa [6] = species: Sus scrofa; experiment: Antagonism of calcium-induced contraction on the depolarized coronary of pig; Insoluble; assay type: functional, organism-based; how it was run: as §1
Rattus norvegicus [7] = species: Rattus norvegicus; experiment: Alpha-adrenolytic activity (pA2) on the descending thoracic branch of the rat aorta; Insoluble; assay type: functional, organism-based; how it was run: as §3

Q: Which results are given for `COc1ccc(CCNCCC(C2CCCCC2)C2CCCCC2)cc1OC.O=C(O)/C=C\C(=O)O`?
A: Ca2+ antagonism (Sus scrofa [1]): 4.1; Alpha-adrenolytic activity (Rattus norvegicus [2]): 6.3; Coronary flow (Canis familiaris [3]): 44.5

Q: How did the Alpha-adrenolytic activity (Rattus norvegicus [4]) turn out when `O=[N+]([O-])O.c1ccc(C(CNC2CCCCC2)C2CCCCC2)cc1` (stereo not given) was run?
A: 7.9

Q: And the “Ca2+ antagonism” value (Sus scrofa [1])?
A: 4.6

Q: What about the Coronary flow (Canis familiaris [3]) of the same molecule?
A: 62

Q: Which Alpha-adrenolytic activity (Rattus norvegicus [4]) does the source give for `C1CCC(C(CC2CCCCN2)C2CCCCC2)CC1` (stereo not given) [PERHEXILINE] here?
A: 6.7

Q: And the “Ca2+ antagonism” value (Sus scrofa [1])?
A: 5.2

Q: What about the Coronary flow (Canis familiaris [3]) of the same molecule?
A: 37.5

Q: `C1CCC(NC(C2CCCCC2)C2CCCCC2)CC1.Cl` was tested. Which Alpha-adrenolytic activity (Rattus norvegicus [4]) did it give?
A: 6.2

Q: What about the “Ca2+ antagonism” value (Sus scrofa [1]) of the same molecule?
A: 5.45

Q: And the Coronary flow (Canis familiaris [3])?
A: 194

Q: With `O=[N+]([O-])O.c1ccc(C(CNC2CCCC2)C2CCCCC2)cc1` (stereo not given) as the molecule, how does the Alpha-adrenolytic activity (Rattus norvegicus [4]) read?
A: 5.9

Q: And the “Ca2+ antagonism” value (Sus scrofa [1])?
A: 6.2

Q: What about the Coronary flow (Canis familiaris [3]) of the same molecule?
A: 38.5

Q: For `CN(CCC(C1CCCCC1)C1CCCCC1)C1CCCCC1.O=C(O)/C=C\C(=O)O`, which Alpha-adrenolytic activity (Rattus norvegicus [4]) is on record?
A: 6.15

Q: And the “Ca2+ antagonism” value (Sus scrofa [1])?
A: 4.85

Q: What about the Coronary flow (Canis familiaris [3]) of the same molecule?
A: 67

Q: Which results are given for `COc1ccc(CCNCC(c2ccccc2)C2CCCCC2)cc1OC.O=C(O)/C=C\C(=O)O` (stereo not given)?
A: Ca2+ antagonism (Sus scrofa [1]): 3.6; Alpha-adrenolytic activity (Rattus norvegicus [2]): 7.25; Coronary flow (Canis familiaris [3]): 73

Q: Which results are given for `CC(CCc1ccccc1)NCC(c1ccccc1)C1CCCCC1.O=C(O)/C=C\C(=O)O` (stereo not given)?
A: Alpha-adrenolytic activity (Rattus norvegicus [4]): 7.6; Ca2+ antagonism (Sus scrofa [1]): 6.1; Coronary flow (Canis familiaris [3]): 71.5

Q: Which results are given for `CC(Cc1ccccc1)NCC(c1ccccc1)C1CCCCC1.O=C(O)/C=C\C(=O)O` (stereo not given)?
A: Alpha-adrenolytic activity (Rattus norvegicus [4]): 6.9; Ca2+ antagonism (Sus scrofa [1]): 6.2; Coronary flow (Canis familiaris [3]): 157

Q: For `COc1ccc(CCNCCC23CC4CC(CC(C4)C2)C3)cc1OC.Cl`, which “Ca2+ antagonism” value (Sus scrofa [1]) is on record?
A: 4.8

Q: What about the Alpha-adrenolytic activity (Rattus norvegicus [2]) of the same molecule?
A: 7.35

Q: And the Coronary flow (Canis familiaris [3])?
A: 133

Q: For `Cc1ccc(C(CNC2CCCCC2)C2CCCCC2)cc1.O=C(O)/C=C\C(=O)O` (stereo not given), which Alpha-adrenolytic activity (Rattus norvegicus [4]) is on record?
A: 6.55

Q: What about the “Ca2+ antagonism” value (Sus scrofa [1]) of the same molecule?
A: 6

Q: And the Coronary flow (Canis familiaris [3])?
A: 68

Q: Which results are given for `C1CCC(NCCC23CC4CC(CC(C4)C2)C3)CC1.O=C(O)/C=C\C(=O)O`?
A: Alpha-adrenolytic activity (Rattus norvegicus [4]): 6.75; Ca2+ antagonism (Sus scrofa [1]): 4.7; Coronary flow (Canis familiaris [3]): 99

Q: For `C1CCC(NCCCC(C2CCCCC2)C2CCCCC2)CC1.Cl`, which Alpha-adrenolytic activity (Rattus norvegicus [4]) is on record?
A: 6.05

Q: What about the “Ca2+ antagonism” value (Sus scrofa [1]) of the same molecule?
A: 4.6

Q: What about the Coronary flow (Canis familiaris [3]) of the same molecule?
A: 95.5

Q: How did the Alpha-adrenolytic activity (Rattus norvegicus [4]) turn out when `CC(CCc1ccccc1)NCCC12CC3CC(CC(C3)C1)C2.O=C(O)/C=C\C(=O)O` (stereo not given) was run?
A: 7.15

Q: And the “Ca2+ antagonism” value (Sus scrofa [1])?
A: 5.1

Q: What about the Coronary flow (Canis familiaris [3]) of the same molecule?
A: 215

Q: How did the Alpha-adrenolytic activity (Rattus norvegicus [4]) turn out when `CC(Cc1ccccc1)NCCC12CC3CC(CC(C3)C1)C2.O=C(O)/C=C\C(=O)O` (stereo not given) was run?
A: 7.3

Q: And the “Ca2+ antagonism” value (Sus scrofa [1])?
A: 4.85

Q: And the Coronary flow (Canis familiaris [3])?
A: 146

Q: What does the source list for `Cl.Oc1ccc(C(CNC2CCCCC2)C2CCCCC2)cc1` (stereo not given)?
A: Ca2+ antagonism (Sus scrofa [1]): 4.5; Alpha-adrenolytic activity (Rattus norvegicus [2]): 7.1; Coronary flow (Canis familiaris [3]): 133.5

Q: Which Alpha-adrenolytic activity (Rattus norvegicus [4]) does the source give for `C1CCC(NCCC(C2CCCCC2)C2CCCCC2)CC1.Cl` here?
A: 7.25

Q: And the “Ca2+ antagonism” value (Sus scrofa [1])?
A: 4.85

Q: And the Coronary flow (Canis familiaris [3])?
A: 130

Q: How did the “Ca2+ antagonism” value (Sus scrofa [1]) turn out when `CC(Cc1ccc(O)cc1)NCC(c1ccccc1)C1CCCCC1.O=[N+]([O-])O` (stereo not given) was run?
A: 4.8

Q: And the Alpha-adrenolytic activity (Rattus norvegicus [2])?
A: 6.35

Q: What about the Coronary flow (Canis familiaris [3]) of the same molecule?
A: 105

Q: How did the Alpha-adrenolytic activity (Rattus norvegicus [4]) turn out when `Cl.c1ccc(C(CCNC2CCCCC2)C2CCCCC2)cc1` (stereo not given) was run?
A: 6.8

Q: And the “Ca2+ antagonism” value (Sus scrofa [1])?
A: 5.8

Q: And the Coronary flow (Canis familiaris [3])?
A: 156

Q: For `CC(CCc1ccccc1)NCCC(C1CCCCC1)C1CCCCC1` (stereo not given), which Coronary flow (Canis familiaris [5]) is on record?
A: Insoluble

Q: What about the “Ca2+ antagonism” value (Sus scrofa [6]) of the same molecule?
A: Insoluble

Q: And the Alpha-adrenolytic activity (Rattus norvegicus [7])?
A: Insoluble

Q: `CC(C)(C)NCC(c1ccccc1)C1CCCCC1.Cl` (stereo not given) was tested. Which Alpha-adrenolytic activity (Rattus norvegicus [4]) did it give?
A: 7.25

Q: And the “Ca2+ antagonism” value (Sus scrofa [1])?
A: <4.5

Q: And the Coronary flow (Canis familiaris [3])?
A: 104.5

Q: `CN1CCCCC1CC(C1CCCCC1)C1CCCCC1` (stereo not given) was tested. Which Alpha-adrenolytic activity (Rattus norvegicus [4]) did it give?
A: 6.9

Q: What about the “Ca2+ antagonism” value (Sus scrofa [1]) of the same molecule?
A: 5.3

Q: And the Coronary flow (Canis familiaris [3])?
A: 135

Q: `C1CCC(NCCCCC(C2CCCCC2)C2CCCCC2)CC1` was tested. Which Coronary flow (Canis familiaris [5]) did it give?
A: Insoluble

Q: What about the “Ca2+ antagonism” value (Sus scrofa [6]) of the same molecule?
A: Insoluble

Q: And the Alpha-adrenolytic activity (Rattus norvegicus [7])?
A: Insoluble

Q: `COc1ccc(CC(C)NCC(c2ccccc2)C2CCCCC2)cc1.O=C(O)/C=C\C(=O)O` (stereo not given) was tested. Which “Ca2+ antagonism” value (Sus scrofa [1]) did it give?
A: 5.1

Q: And the Alpha-adrenolytic activity (Rattus norvegicus [2])?
A: 6

Q: What about the Coronary flow (Canis familiaris [3]) of the same molecule?
A: 100.5

Q: With `CC(Cc1ccccc1)NCCC(C1CCCCC1)C1CCCCC1.O=C(O)/C=C\C(=O)O` (stereo not given) as the molecule, how does the Alpha-adrenolytic activity (Rattus norvegicus [4]) read?
A: <5

Q: What about the “Ca2+ antagonism” value (Sus scrofa [1]) of the same molecule?
A: 5.2

Q: What about the Coronary flow (Canis familiaris [3]) of the same molecule?
A: 42

Source: ChEMBL document CHEMBL1122077, “Synthesis and cardiovascular activity of a new series of cyclohexylaralkylamine derivatives related to perhexiline” (1982)
